Test results: ChEMBL document CHEMBL4049387, “Combination of l-Carnitine with Lipophilic Linkage-Donating Gemcitabine Derivatives as Intestinal Novel Organic Cation Transporter 2-Targeting Oral Prodrugs” (J Med Chem, 2017); call rule not given here

How the values were obtained:
[1] = biological target: T1, Organic cation/carnitine transporter 2 (Homo sapiens, UniProt O76082); test: Ratio of drug transport assessed as OCTN2 transporter mediated drug uptake in human Caco2 cells at 1 to 800 uM in presence of Na+ to drug transport assessed as OCTN2 transporter mediated drug uptake in human Caco2 cells at 1 to 800 uM in presence of N-methyl-D-glucamine; format: ADME, cell-based; settings: caco-2, 800 µM
T1 sequence (O76082 whole entry): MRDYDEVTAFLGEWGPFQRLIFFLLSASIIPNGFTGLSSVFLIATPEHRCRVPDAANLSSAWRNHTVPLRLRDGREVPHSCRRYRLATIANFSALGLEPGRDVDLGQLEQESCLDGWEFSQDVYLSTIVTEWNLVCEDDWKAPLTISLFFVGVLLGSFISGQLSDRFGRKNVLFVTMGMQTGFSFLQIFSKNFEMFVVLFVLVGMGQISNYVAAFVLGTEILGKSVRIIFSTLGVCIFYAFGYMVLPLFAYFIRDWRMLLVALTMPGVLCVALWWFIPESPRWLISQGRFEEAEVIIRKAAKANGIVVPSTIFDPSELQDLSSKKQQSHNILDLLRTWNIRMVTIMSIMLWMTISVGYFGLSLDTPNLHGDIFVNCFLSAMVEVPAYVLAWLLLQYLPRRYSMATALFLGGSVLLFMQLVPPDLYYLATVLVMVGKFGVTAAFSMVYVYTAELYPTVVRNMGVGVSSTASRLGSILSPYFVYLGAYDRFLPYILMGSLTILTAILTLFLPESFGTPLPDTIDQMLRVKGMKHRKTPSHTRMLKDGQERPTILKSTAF

[2] = biological target: T2, Organic cation/carnitine transporter 2 (Rattus norvegicus, UniProt O70594); test: Ratio of drug transport assessed as OCTN2 transporter mediated effective permeability in rat jejunum at 76 uM in absence of L-carnitine to drug transport assessed as OCTN2 transporter mediated effective permeability in rat jejunum at 76 uM in presence of L-carnitine; format: ADME
T2 sequence (O70594 whole entry): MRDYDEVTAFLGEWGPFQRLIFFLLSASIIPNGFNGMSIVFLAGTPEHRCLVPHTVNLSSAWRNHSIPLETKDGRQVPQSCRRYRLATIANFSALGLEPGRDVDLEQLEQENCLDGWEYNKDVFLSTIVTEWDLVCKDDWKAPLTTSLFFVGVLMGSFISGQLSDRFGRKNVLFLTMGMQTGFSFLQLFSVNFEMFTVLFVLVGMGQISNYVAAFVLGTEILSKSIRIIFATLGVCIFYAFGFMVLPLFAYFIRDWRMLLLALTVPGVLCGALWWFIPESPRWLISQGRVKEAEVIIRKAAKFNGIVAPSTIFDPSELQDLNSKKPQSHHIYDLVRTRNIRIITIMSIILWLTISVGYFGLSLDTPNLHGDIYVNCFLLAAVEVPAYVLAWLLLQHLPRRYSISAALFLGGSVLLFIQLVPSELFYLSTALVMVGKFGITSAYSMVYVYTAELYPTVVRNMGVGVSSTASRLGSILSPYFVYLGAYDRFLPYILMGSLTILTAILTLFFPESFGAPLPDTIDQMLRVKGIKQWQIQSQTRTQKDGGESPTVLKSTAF

[3] = tested on: Lung; test: Drug uptake in mouse lung at 102 mg/kg, po administered as single dose at 0.5 hrs post dose; format: ADME, organism-based; settings: in vivo
In short: (§1)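 Mice, three per time point, single oral dose of 102 mg/kg (equivalent to 50 mg/kg gemcitabine). Heart, liver, spleen, lung, kidney and brain collected at 0.16, 0.5 and 2 h, rinsed in saline. 0.3 g tissue homogenized 1 min in 1 mL saline, spun 13,000 rpm 4 °C 5 min. Gemcitabine measured in supernatant.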

[4] = tested on: Spleen; test: Drug uptake in mouse spleen at 102 mg/kg, po administered as single dose at 2 hrs post dose; format: ADME, organism-based; settings: in vivo; in short: as §1
[5] = tested on: OCTN2; test: Ratio of drug transport in OCTN2 (unknown origin) expressing HEK293 cells assessed as transporter-mediated drug uptake at 25 uM to drug uptake in HEK293 cells at 25 uM; format: ADME, cell-based; settings: human, HEK293 cells expressing OCTN2, against HEK293 cells
In short: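 OCTN2-transfected HEK293 cells and mock HEK293 cells incubated with 25 µM compound at 37 °C for 15 min, then cellular uptake measured; n = 2.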

[6] = Half life in pH 7.4 phosphate buffer at 5 uM by HPLC method; format: physicochemical
In short: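 Compound dissolved at 5 µM in phosphate buffer (pH 1.2, 6.8 or 7.4), held at 37 °C for 24 h. Aliquots taken at intervals and analysed by HPLC. t1/2 = 0.693/k from linear regression of pseudo-first-order kinetics.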

[7] = tested on: Mus musculus; test: Toxicity in Kunming mouse assessed as inflammatory infiltrates in cardiac muscle at 102 mg/kg, po administered once daily for 14 days by hematoxylin/eosin staining based optical microscopic analysis; format: organism-based; settings: in vivo, 336 h
In short: (§2)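 Kunming mice, four per group, dosed orally once daily for 14 days with 102 mg/kg or saline control; body weight recorded every other day. Heart, liver, spleen, lung and kidney fixed in 10% buffered formalin, paraffin-embedded, sectioned, stained with hematoxylin and eosin, and examined by optical microscopy.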

[8] = tested on: Spleen; test: Drug uptake in mouse spleen at 102 mg/kg, po administered as single dose at 0.5 hrs post dose; format: ADME, organism-based; settings: in vivo; in short: as §1
[9] = tested on: Rattus norvegicus; test: AUC (0 to 24 hrs) in Wistar rat at 50 mg/kg, po administered as single dose by UPLC-MS/MS method; format: ADME, organism-based; parameters: dose 50 mg/kg, time < 24 hr, route oral; settings: in vivo
In short: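 Wistar rats, six per group, single oral dose equivalent to 50 mg/kg gemcitabine; separate group given gemcitabine iv at 7.5 mg/kg. Oral sampling at 5, 10, 15, 30 min and 1, 2, 4, 6, 8, 12, 24 h; iv at 15, 30 min and 2, 4, 8, 12, 24 h. Blood into THU-pretreated heparinized tubes, centrifuged 3000 × g 15 min, plasma at -80 °C. Prodrug and gemcitabine quantified by UPLC-MS/MS. F = AUCpo×Div/AUCiv/Dpo×100%.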

[10] = Half life in rat intestinal homogenates at 5 uM by HPLC method; format: ADME, tissue-based, Intestine
In short: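 Compound at 5 µM final in rat plasma, 20% rat hepatic homogenate or 20% rat intestinal homogenate at 37 °C for 24 h. Homogenates made by homogenizing 0.3 g saline-washed tissue in 1 mL saline, spun 13,000 rpm 4 °C 5 min. Sampled at intervals, analysed by HPLC. t1/2 = 0.693/k.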

[11] = tested on: Mus musculus; test: Toxicity in Kunming mouse assessed as […] degeneration in hepatocytes at 102 mg/kg, po administered once daily for 14 days by hematoxylin/eosin staining based optical microscopic analysis; format: organism-based; settings: in vivo, 336 h; in short: as §2
[12] = tested on: Mus musculus; test: Toxicity in Kunming mouse assessed as inflammatory infiltrates in lung at 102 mg/kg, po administered once daily for 14 days by hematoxylin/eosin staining based optical microscopic analysis; format: organism-based; settings: in vivo, 336 h
In short: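 Kunming mice, four per group, dosed orally once daily for 14 days with test article or physiological saline control, body weight recorded every other day. After sacrifice, heart, liver, spleen, lung and kidney were fixed at once in 10% buffered formalin, paraffin-embedded, sectioned, H&E stained and examined by optical microscopy for hydropic degeneration, inflammatory infiltrates and fibrosis.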

[13] = tested on: Caco-2; test: Cytotoxicity against human Caco2 cells assessed as decrease in cell viability after 48 hrs by MTT assay; format: functional, cell-based; settings: Caco-2, 48 h
In short: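 BxPC-3 and Caco-2 cells exposed to compounds for 48 h. Viability read by MTT assay kit. IC50 calculated from dose-response.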

- Ratio [1]: 2 to 10
- Ratio [2]: 11
- Drug uptake [3]: Active
- Drug uptake [4]: Not Active
- uptake ratio at 25 µM [5]: 3 to 8
- half-life at 5 µM [6]: 45.8 h
- Drug uptake [8]: Active
- AUC [9]: 24300 ng·h/mL
- half-life at 5 µM [10]: 78.7 h
SMILES: C[N+](C)(C)CC(CC(=O)[O-])OC(=O)CCCCC(=O)Nc1ccn([C@@H]2O[C@H](CO)[C@@H](O)C2(F)F)c(=O)n1 (stereo partly drawn)
- Activity [7]: Non-Toxic
- Activity [11]: Non-Toxic
- Activity [12]: Non-Toxic
- IC50 [13]: 40.9 µM
